Source: ChEMBL document CHEMBL1649151, “Urinary bactericidal activity of Doripenem versus that of levofloxacin in patients with complicated urinary tract infections or pyelonephritis” (Antimicrob Agents Chemother, 2009)

Assays:
Enterococcus faecalis [1] = assay: Antimicrobial activity against Enterococcus faecalis 2215770 B-T isolated from patient with pyelonephritis assessed as >3-log reduction in urinary bacterial titer after 16 hrs; type: functional, Urine
Method in brief: (§1)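 Urine was collected before dosing and on day 3 of i.v. therapy (steady state), in 4-h intervals from infusion start (0–4 to 20–24 h), stored at −80°C and sterile filtered. It was serially diluted twofold (1:0 to 1:131,072) in the patient's drug-free pre-dose urine. Microdilution used an inoculum of 1.0 x 10^6–9.5 x 10^6 CFU/ml, incubated 18 h at 37°C, then subcultured 24 h on blood agar. The endpoint was >99.9% kill, reported as reciprocal titer.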

Enterococcus faecalis [2] = assay: Antimicrobial activity against Enterococcus faecalis 2215770 B-T isolated from patient with pyelonephritis assessed as >3-log reduction in urinary bacterial titer after 8 hrs; type: functional, Urine; method in brief: as §1
Escherichia coli [3] = assay: Antimicrobial activity against Escherichia coli 1889645 B-I isolated from patient with pyelonephritis assessed as >3-log reduction in urinary bacterial titer after 4 hrs; type: functional, Urine
Method in brief: (§2)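 Urine was collected on day 3 of i.v. therapy (steady state) over 4-h intervals from infusion start (0–4 to 20–24 h), stored at –80°C and sterile filtered. It was serially diluted twofold (1:0 up to 1:131,072) in the patient's own pre-dose drug-free urine. Microdilution used a final inoculum of 1.0 x 10^6 to 9.5 x 10^6 CFU/ml, incubated 18 h at 37°C in air. 10 µl was subcultured onto 5% blood Columbia agar for 24 h at 37°C. The bactericidal endpoint was >99.9% (>3-log) kill, reported as a reciprocal titer.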

Escherichia coli [4] = assay: Antimicrobial activity against Escherichia coli 1821385 B-C isolated from patient with pyelonephritis assessed as >3-log reduction in urinary bacterial titer after 4 hrs; type: functional, Urine; method in brief: as §2
Enterococcus faecalis [5] = assay: Antimicrobial activity against Enterococcus faecalis 2215770 B-T isolated from patient with pyelonephritis assessed as >3-log reduction in urinary bacterial titer after 20 hrs; type: functional, Urine; method in brief: as §1
Escherichia coli [6] = assay: Antimicrobial activity against Escherichia coli 1655646 A-Y isolated from patient with pyelonephritis assessed as >3-log reduction in urinary bacterial titer after 4 hrs; type: functional, Urine; method in brief: as §1
Enterococcus faecalis [7] = assay: Antimicrobial activity against Enterococcus faecalis 2215767-10 B-S isolated from patient with pyelonephritis assessed as >3-log reduction in urinary bacterial titer after 20 hrs; type: functional, Urine; method in brief: as §1
[8] = tested on: Staphylococcus epidermidis; assay: Antimicrobial activity against Staphylococcus epidermidis 1949822 B-J isolated from patient with pyelonephritis assessed as >3-log reduction in urinary bacterial titer after 12 hrs; type: functional, Urine
Escherichia coli [9] = assay: Antimicrobial activity against Escherichia coli 1889647 B-H isolated from patient with pyelonephritis assessed as >3-log reduction in urinary bacterial titer after 12 hrs; type: functional, Urine; method in brief: as §2
Escherichia coli [10] = assay: Antimicrobial activity against Escherichia coli 1655646 A-Y isolated from patient with pyelonephritis by Etest; type: functional
Escherichia coli [11] = assay: Antimicrobial activity against Escherichia coli 1655646 A-Y isolated from patient with pyelonephritis assessed as >3-log reduction in urinary bacterial titer after 12 hrs; type: functional, Urine; method in brief: as §1
[12] = tested on: Staphylococcus epidermidis; assay: Antimicrobial activity against Staphylococcus epidermidis 2297262-9 B-V isolated from patient with pyelonephritis assessed as >3-log reduction in urinary bacterial titer after 8 hrs; type: functional, Urine
Enterococcus faecalis [13] = assay: Antimicrobial activity against Enterococcus faecalis 2297262-10 B-V isolated from patient with pyelonephritis assessed as >3-log reduction in urinary bacterial titer after 8 hrs; type: functional, Urine; method in brief: as §1
Serratia marcescens = assay: Antimicrobial activity against Serratia marcescens 2297260 B-U isolated from patient with pyelonephritis assessed as >3-log reduction in urinary bacterial titer after 4 hrs; type: functional, Urine
Pseudomonas aeruginosa [14] = assay: Antimicrobial activity against Pseudomonas aeruginosa 2062713 B-Q isolated from patient with pyelonephritis assessed as >3-log reduction in urinary bacterial titer after 24 hrs; type: functional, Urine
Pseudomonas aeruginosa [15] = assay: Antimicrobial activity against Pseudomonas aeruginosa 1821383 B-E isolated from patient with pyelonephritis assessed as >3-log reduction in urinary bacterial titer after 24 hrs; type: functional, Urine
Escherichia coli [16] = assay: Antimicrobial activity against Escherichia coli 2062716 B-R isolated from patient with pyelonephritis assessed as >3-log reduction in urinary bacterial titer after 24 hrs; type: functional, Urine
Method in brief: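 Patient urine was collected on day 3 of i.v. therapy (steady state) over 4-h intervals after infusion start, stored at –80°C, and sterile filtered. It was twofold serially diluted (1:0 to 1:131,072) in the patient's own pre-dose drug-free urine, inoculated to 1.0 x 10^6–9.5 x 10^6 CFU/ml, and incubated for 18 h at 37°C. Subcultures were grown on blood agar for 24 h. The UBT is the reciprocal of the highest dilution giving >99.9% kill.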

## C[C@@H](O)[C@H]1C(=O)N2C(C(=O)O)=C(S[C@@H]3CN[C@H](CNS(N)(=O)=O)C3)[C@H](C)[C@H]12 [DORIPENEM]
Enterococcus faecalis [1]
  urinary bactericidal titer: 512 reciprocal titer
Enterococcus faecalis [2]
  urinary bactericidal titer: 512 reciprocal titer
Escherichia coli [3]
  urinary bactericidal titer: 65500 reciprocal titer
Escherichia coli [4]
  urinary bactericidal titer: 4096 reciprocal titer
Enterococcus faecalis [5]
  urinary bactericidal titer: 2048 reciprocal titer

## C[C@H]1COc2c(N3CCN(C)CC3)c(F)cc3c(=O)c(C(=O)O)cn1c23.C[C@H]1COc2c(N3CCN(C)CC3)c(F)cc3c(=O)c(C(=O)O)cn1c23.O [LEVOFLOXACIN]
Escherichia coli [6]
  urinary bactericidal titer: 2048 reciprocal titer
Enterococcus faecalis [7]
  Time: 0 h
[8]
  urinary bactericidal titer: 2 reciprocal titer
Escherichia coli [9]
  urinary bactericidal titer: 512 reciprocal titer
Escherichia coli [10]
  MIC: 0.047 µg/mL
Escherichia coli [11]
  urinary bactericidal titer: 2048 reciprocal titer
[12]
  urinary bactericidal titer: 1 reciprocal titer
Enterococcus faecalis [13]
  urinary bactericidal titer: 0 reciprocal titer
Serratia marcescens
  urinary bactericidal titer: 512 reciprocal titer
Pseudomonas aeruginosa [14]
  urinary bactericidal titer: 2 reciprocal titer
Pseudomonas aeruginosa [15]
  urinary bactericidal titer: 16 reciprocal titer
Escherichia coli [16]
  urinary bactericidal titer: 64 reciprocal titer
